For experiment [1], the system named is SK-OV-3. As to the kind of experiment: Cytotoxicity against human SKOV3 cells after 48 hrs by resazurin dye assay. It is filed as functional, cell-based. To be noted: SK-OV-3, 48 h. The procedure, abridged: (§1)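 Cells were seeded in the supplier-recommended growth medium and grown 24 h at 37 °C/5% CO2, with density set per line to give a linear signal. Compound exposure was 48 h in total. Resazurin (0.2 mg/mL in DPBS) was added for the final 3 h, and fluorescence was read at 590 nm. Data were expressed as % efficacy against non-treated cells and cell-free blanks on each plate. EC50 came from non-linear regression.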
In general terms: The colour change of resazurin is a common sign of viable cells or microbes.

Experiment [2] in a line: Cytotoxicity against human KB/HeLa cells after 48 hrs by resazurin dye assay. It is filed as functional, cell-based. The method in brief: as §1
The test system of another experiment is NCI-H460. As to the kind of experiment: Cytotoxicity against human NCI-H460 cells after 48 hrs by resazurin dye assay. The experiment is classed as functional, cell-based. The following applies: NCI-H460, 48 h. The method in brief: as §1
Experiment [3] concerns SK-OV-3. The experiment in a line: Cytotoxicity against human SKOV3 cells at 31.6 uM after 48 hrs by resazurin dye assay. It is filed as functional. To be noted: SK-OV-3, 48 h.

Regarding `O=C1C(=O)c2c(nc3ccccn23)-c2ccncc21`, the figures for the EC50 (with SK-OV-3 [1]; in experiment [2]; with NCI-H460) were 498 nM, 244 nM and 242 nM, respectively.

For `O=C1C(=O)c2c(nc3ccc(Cl)cn23)-c2ccncc21`, the concentration for a half-maximal effect (EC50) (commonly the concentration giving half of the maximal effect) worked out at 525 nM in the experiment on SK-OV-3 [1], 394 nM in experiment [2] and 342 nM in the experiment with NCI-H460.

Consider `O=C1/C(=N\OCCO)c2cnccc2-c2nc3ccccn3c21`, for which the values for the EC50 (in the experiment with SK-OV-3 [1]; in experiment [2]; in the experiment with NCI-H460) were 2060 nM, 532 nM and 521 nM, respectively.

With `CN(C)CCO/N=C1\C(=O)c2c(nc3ccccn23)-c2ccncc21`, the EC50 is 931 nM in the experiment on SK-OV-3 [1], 406 nM in experiment [2] and 414 nM in the experiment with NCI-H460.

On to `CN(C)CCN(C)c1cc2c(cn1)C(=O)C(=O)c1c-2nc2ccc(Cl)cn12`, for which the inhibition (usually the percentage by which the read-out fell short of the control) at 31.6 µM in the experiment with SK-OV-3 [3] was under 30%. Further, the figures for the EC50 (in experiment [2]; in the experiment on NCI-H460) were 2800 nM and 2140 nM, respectively.

As to `O=C1C(=O)c2c(nc3ccccn23)-c2cnccc21`, the figures for the 50% effective concentration (EC50) (with SK-OV-3 [1]; in experiment [2]; in the experiment on NCI-H460) were 1220 nM, 917 nM and 620 nM, respectively.

Consider `O=C1/C(=N\OCCO)c2ccncc2-c2nc3ccccn3c21`, for which the figures for the concentration for a half-maximal effect (EC50) (with SK-OV-3 [1]; in experiment [2]; in the experiment on NCI-H460) were 14700 nM, 4350 nM and 3880 nM, respectively.

`CN(C)CCO/N=C1\C(=O)c2c(nc3ccccn23)-c2cnccc21`: the concentration giving a half-maximal response (EC50) in the experiment on SK-OV-3 [1] was 2930 nM; in experiment [2] it was 6150 nM; in the experiment on NCI-H460 it was 2670 nM.

With `O=C1C(=O)c2c(nc3ccccn23)-c2ncncc21`, the half-maximal effective concentration (EC50) was determined as 283 nM with SK-OV-3 [1], 145 nM in experiment [2] and 337 nM in the experiment with NCI-H460.

Turning to `COc1cccc2c1C(=O)c1c(O)c3c(c(O)c1C2=O)C[C@@](O)(C(=O)CO)C[C@@H]3O[C@H]1C[C@H](N)[C@H](O)[C@H](C)O1` [DOXORUBICIN], the 50% effective concentration (EC50) in the experiment with SK-OV-3 [1] worked out at 290 nM; in experiment [2], 250 nM; with NCI-H460 it was 40 nM.

On to `O=C1c2c(O)ccc(O)c2C(=O)c2c(NCCNCCO)ccc(NCCNCCO)c21` [MITOXANTRONE], for which the values for the EC50 (in experiment [2]; in the experiment on NCI-H460) were 420 nM and 30 nM, respectively.

These data come from ChEMBL document CHEMBL2424651, “Synthesis and antiproliferative activity of new cytotoxic tri- and tetraazabenzo[3,2-a]fluorene-5,6-dione derivatives” (Bioorg Med Chem Lett, 2013).
